Assay results gathered from unrelated publications.
Each line is one published result; the experiments were not run side by side.
Target: Myosin light chain kinase, smooth muscle (MYLK, Homo sapiens, UniProt Q15746)

| SMILES | assay | setting | endpoint | result |
| --- | --- | --- | --- | --- |
| Cn1c2c(Cl)c(Cl)ccc2c2cc(N)[nH]c(=O)c21 | thermal stability, DSF | 10 µM | ΔTm | 0.1 °C |
| Cc1nc(N2CC[C@@H](O)C2)ncc1-c1cc(C(F)(F)F)cc2[nH]ncc12 | binding, competition with immobilised ligand | 1 µM | remaining binding | 100% |
| Oc1cccc(-c2nc(N3CCOCC3)c3oc4ncccc4c3n2)c1 | cell-free assay | 0.5 µM | remaining signal | 77.1% |
| Cn1cncc1C1=CN(c2ncnc3[nH]cnc23)CCS1 | enzyme activity, inhibitor, radiometric | 2 µM | inhibition | 91.1% |
| Cc1cnn2ncc(-c3ccnc(N(C)C)n3)c2c1 | binding | 1 µM | remaining binding | 99% |
| Cn1nc(C(=O)NCc2ccc(C(=O)O)cc2)cc1-c1ccc2[nH]ccc2c1 | cell-free assay, competition with immobilised ligand | 0.1 µM | remaining binding | 62% |
| CC(C)(C)c1nc2c(s1)c1nc(N)ncc1c1ccc(NS(=O)(=O)c3c(F)cccc3F)c(F)c12 | enzyme activity, inhibitor, radiometric | 1 µM | remaining activity | 87% |
| Cn1c(=O)n(-c2ccc(C(C)(C)C#N)cc2)c2c3cc(-c4cnc5ccccc5c4)ccc3ncc21 | enzyme activity, inhibitor | 10 µM | remaining activity | 109% |
| C[C@H](NC(=O)c1cnc2n1[C@](C)(Cc1ccc(C#N)cc1)C(=O)N2c1cc(Cl)c(F)c(Cl)c1)C(=O)NC1(c2ccccn2)CC1 | cell-free assay, competition with immobilised ligand | 1 µM | remaining binding | 100% |
| Oc1ccc(-c2nc(-c3ccncc3)c(-c3ccc(F)cc3)[nH]2)cc1 | cell-free assay | 0.5 µM | remaining signal | 106% |
| COCCOc1nc(-c2ccc(Cl)nc2)nc2c1CN(C(=O)c1ncn3ccccc13)CC2 | cell-free assay, competition with immobilised ligand | 0.1 µM | remaining binding | 70% |
| COc1cc(Nc2cnc(C#N)c(O[C@H](C)CN(C)C)n2)ncc1-c1cnn(C)c1 | enzyme activity, inhibitor, radiometric | 1 µM | remaining activity | 80% |
| O=C(NC[C@@H]1[C@H]2CN(C(=O)OCc3cc(C(F)(F)F)cc(C(F)(F)F)c3)C[C@@H]12)c1ccc2[nH]nnc2c1 | cell-free assay, competition with immobilised ligand | 1 µM | remaining binding | 88% |
| Nc1nc(NC2CCCCC2)sc1C(=O)c1ccccc1 | enzyme activity, inhibitor | 10 µM | remaining activity | 44% |
| CN(C)c1ncnc(-c2ccc3nc(Nc4cc(CN5CCN(C(=O)CC(F)(F)F)CC5)ccn4)[nH]c3c2)c1Cl | cell-free assay, competition with immobilised ligand | 1 µM | remaining binding | 68% |
| CN1CC(Oc2cnc(C#N)cc2-c2ccn3nc(NC(=O)C4CC4)cc3c2)C1 | enzyme activity, inhibitor | 1 µM | inhibition | -19% |
| O=C(Nc1cccnn1)N1CCC(=Cc2cccc(Oc3ccc(C(F)(F)F)cn3)c2)CC1 | cell-free assay, competition with immobilised ligand | 1 µM | remaining binding | 100% |
| O=C1c2ccccc2-c2n[nH]c3cccc1c23 | enzyme activity, inhibitor | 0.5 µM | activity vs control | 48% |
| Cc1cc(NC(=O)c2cccc3cc(-c4cccc5[nH]nc(N)c45)ccc23)ccc1F | enzyme activity, inhibitor | 0.1 µM | activity vs control | 89% |
| Cn1cnc(Br)c1C1=CN(c2ncnc3[nH]cnc23)CCS1 | enzyme activity, inhibitor, radiometric | 2 µM | inhibition | 93.4% |
| Oc1cccc(-c2nc(N3CCOCC3)c3oc4ncccc4c3n2)c1 | enzyme activity, inhibitor | 10 µM | remaining activity | 48% |
| O=C(Nc1cnn(-c2csc(C(=O)NC3COC3)c2)c1)Nc1ccccc1Cl | enzyme activity, inhibitor | 5 µM | remaining activity | 97.5% |
| O=C(N1CCS(=O)(=O)CC1)N1C[C@H](c2ccc(OC(F)(F)F)cc2)C[C@H](c2nc(C3CC3)no2)C1 | cell-free assay, competition with immobilised ligand | 1 µM | remaining binding | 100% |
| COc1cc(/C=C/C(=O)CC(=O)/C=C/c2ccc(O)c(OC)c2)ccc1O | enzyme activity, inhibitor | 1 µM | activity vs control | 70% |
| Cc1sc(C(=O)NC2COC2)cc1-n1cc(NC(=O)Nc2c(F)cccc2Cl)cn1 | enzyme activity, inhibitor | 10 µM | remaining activity | 103% |
| CC(C)(C)C(=O)c1sc(NC2CCCCC2)nc1N | enzyme activity, inhibitor | 10 µM | remaining activity | 74% |
